Each structure is given as a SMILES string.

This series is described as follows: Toxicity liver stage against HepG2, at 10uM. It is filed as cell-based. Also on record: test concentration 10 uM, cell line HepG2-A16-CD81EGFP. The note with it: human, HepG2-A16-CD81EGFP cells; read-out: INHIBITION
The method, boiled down: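 Uninfected HepG2-A16-CD81EGFP cells, 3 × 10^3 per well, 1536-well, plated on prespotted compound at 10 μM final, parasite-free screening media added to match infected plates; puromycin 10 μM positive, DMSO 0.5% negative; run in parallel with 48 h PbLuc assay at 37 °C, 5% CO2; viability by CellTiter-Glo luminescence, normalized to controls.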
With `CCn1ccnc1CN1CCCC(CO)(Cc2cccc(OC)c2)C1` (configuration not stated), the cytotoxicity at 10 µM turned out to be 3.25%.

In the case of `O=c1[nH]cnc2[nH]c(N3CCCCC3)nc12`, the cytotoxicity at 10 µM stood at 3.03%.

`F[C@@H]1CN(Cc2ccccc2)C[C@@H]1OCc1nc2cnccc2[nH]1`: the cytotoxicity at 10 µM was -0.966%.

As to `CN1CC[C@H](N(Cc2ccccc2)CC2CC2)C[C@H](O)C1`, the cytotoxicity at 10 µM was -1.47%.

In the case of `Cc1ccc(C(=O)N2CC(=O)N(Cc3cccs3)CC(O)C2)cc1` (configuration not stated), the cytotoxicity at 10 µM is -5.46%.

For the compound `Cc1nc(OCC(=O)N2CCCC2)cc(-n2cccn2)n1`, the cytotoxicity at 10 µM came to 3.99%.

Consider `COCC1CC2(CCN(C(=O)c3ccc(F)c(Cl)c3)CC2)CO1` (configuration not stated), for which the cytotoxicity at 10 µM is -131%.

In the case of `COc1cccc(CC(=O)N2CCC(c3ccn4nccc4n3)CC2)c1`, the cytotoxicity at 10 µM is -3.79%.

Turning to `Cc1nc(=O)c2ccccc2n1C1=CCN(CC(=O)NC(C)C)CC1`, the cytotoxicity at 10 µM is -7.99%.

In the case of `Cc1cc(-c2nccs2)nc(C2CCN(Cc3ccccn3)CC2)n1`, the cytotoxicity at 10 µM was 7.73%.

As to `COCC(=O)N1CCC(C)(c2cc(O)[nH]n2)CC1`, the cytotoxicity at 10 µM is -6.92%.

Consider `CNC(=O)C1(CCCc2cnccn2)CCN1CCc1ccccc1` (configuration not stated), for which the cytotoxicity at 10 µM was -1.23%.

Take `Cc1cc(C(=O)N(C)C)nc(C2(C)CCCN2c2ccccc2)n1` (configuration not stated): the cytotoxicity at 10 µM turned out to be 4.89%.

As to `O=C1NC2(CCN(CC(=O)N3CCOCC3)CC2)Nc2ccc(Br)cc21`, the cytotoxicity at 10 µM is -0.445%.

`CNc1cc(C2CN(C(=O)c3ccccc3)CCO2)nc(C)n1` (configuration not stated): the cytotoxicity at 10 µM was 6.1%.

As to `CNC(=O)c1c[nH]nc1C1CCCN1c1ncccn1` (configuration not stated), the cytotoxicity at 10 µM worked out at 10%.

On to `CC(C)n1c(C2CCCN(Cc3ccnn3C)C2)nc2ccccc21` (configuration not stated), for which the cytotoxicity at 10 µM was -0.0273%.

Regarding `O=C(c1cccnc1)N1CCCC(c2cc(C(F)F)n3ncnc3n2)C1` (configuration not stated), the cytotoxicity at 10 µM was 0.745%.

Regarding `CC(C)C(C)NC(=O)c1cccn1Cc1cccnc1` (configuration not stated), the cytotoxicity at 10 µM was -44%.

Take `Cc1ccc(S(=O)(=O)Nc2ccc(-n3ccnc3C)nc2)cc1N(C)C`: the cytotoxicity at 10 µM is -3.78%.

`COc1ccc(Br)cc1Cn1nc(C(N)=O)ccc1=O`: the cytotoxicity at 10 µM is 8.09%.

Consider `Cn1cc(C2(C)CN(C(=O)COc3ccccc3F)CCO2)cn1` (configuration not stated), for which the cytotoxicity at 10 µM worked out at 0.814%.

Consider `CSc1c[nH]nc1NS(=O)(=O)c1ccc(C)c(C)c1`, for which the cytotoxicity at 10 µM stood at 1.79%.

As to `CCC(c1ccc(F)cc1F)S(=O)(=O)CCO` (configuration not stated), the cytotoxicity at 10 µM was -137%.

Take `CNC(=O)c1ccc(NC(=O)NC(C)CCc2cccn2C)c(C)c1` (configuration not stated): the cytotoxicity at 10 µM stood at 3.75%.

With `CC(=O)N1CCCN(C(=O)NCC2(c3cccs3)CCCC2)CC1`, the cytotoxicity at 10 µM worked out at 3.23%.

For the compound `CC(C)CC(CO)NS(=O)(=O)Cc1ccon1` (configuration not stated), the cytotoxicity at 10 µM is -3.33%.

On to `Cc1nnc(C2Cc3ccccc3CN2Cc2nc(C3CC3)no2)o1` (configuration not stated), for which the cytotoxicity at 10 µM was -13.1%.

`Cc1cc(N2CCc3c(ncn3C3CC3)C2)nc(N)n1`: the cytotoxicity at 10 µM is -5.44%.

As for `Cc1nc(C)c(CCNC(=O)NC2CC(=O)N(C(C)(C)C)C2)s1` (configuration not stated), the cytotoxicity at 10 µM was -1.08%.

Take `CC(C)(C)NC(=O)C1CSCN1S(=O)(=O)c1ccccc1S(C)(=O)=O` (configuration not stated): the cytotoxicity at 10 µM is -4.04%.

Turning to `NC(=O)NC(=O)CCN1C(=O)CC(Cc2ccc(F)cc2)C1=O` (configuration not stated), the cytotoxicity at 10 µM was -0.327%.

Consider `CCCN(CC(F)F)c1cc(COC)nc2ncnn12`, for which the cytotoxicity at 10 µM was -3.22%.

Regarding `Cn1nnnc1SC1CCN(c2ccccc2Cl)C1=O` (configuration not stated), the cytotoxicity at 10 µM was 5.12%.

For the compound `N#Cc1ccc(CNc2cnn(CCN3CCOCC3)c2)cc1`, the cytotoxicity at 10 µM is -5.75%.

Take `CCNC(=O)CCC(=O)NC1(c2cccc(C(F)(F)F)c2)CCC1`: the cytotoxicity at 10 µM is -39.8%.

Take `COc1cc(-n2cccc2)c(Cl)cc1C(=O)NS(C)(=O)=O`: the cytotoxicity at 10 µM was 0.872%.

Regarding `CC(NC(=O)N1CCN(c2ncccn2)CC1)c1ccc(C#N)cc1` (configuration not stated), the cytotoxicity at 10 µM was -2.81%.

Take `CC(C)c1nc(C2CCCN2CCNS(C)(=O)=O)no1` (configuration not stated): the cytotoxicity at 10 µM turned out to be 3.33%.

With `CC(C1CC1)N(C)C(=O)c1cnc(-c2ccc3c(c2)OCO3)s1` (configuration not stated), the cytotoxicity at 10 µM is -7.06%.

`O=C(Cc1ccccn1)N1C[C@H]2CN(Cc3ccccn3)C[C@H]2C1`: the cytotoxicity at 10 µM is -108%.

On to `CS(=O)(=O)N1CCOCC2(CCN(c3cnccn3)CC2)C1`, for which the cytotoxicity at 10 µM was -107%.

As to `CN(C)C(=O)C1CCC2(CCN(C(=O)Nc3ccccc3)CC2)O1` (configuration not stated), the cytotoxicity at 10 µM was -106%.

As to `Cc1ccc(C(=O)N2C[C@@H]3COC[C@]3(COc3cccnc3)C2)cn1`, the cytotoxicity at 10 µM was -3.91%.

Take `CCO[C@H]1CO[C@@]2(CCCN(S(=O)(=O)c3ccccc3)C2)C1`: the cytotoxicity at 10 µM amounted to 4.42%.

With `CNCc1cn(CC2CCN(CC(C)(C)CN3CCCC3)CC2)nn1`, the cytotoxicity at 10 µM is -1.58%.

Take `Cc1cc2ccccc2n1CCC(=O)N1CCCCC1CCO` (configuration not stated): the cytotoxicity at 10 µM came to 10.4%.

Regarding `CC(C)OC(=O)N1CCCCC1CCn1cccn1` (configuration not stated), the cytotoxicity at 10 µM was -1.17%.

Regarding `CCN(C)S(=O)(=O)NCC1CCN(Cc2ccccc2C)CC1`, the cytotoxicity at 10 µM was -4.93%.

Take `COc1cccc([C@@H]2CCN(Cc3[nH]nc(C)c3Cl)C[C@H]2O)c1`: the cytotoxicity at 10 µM was -3.26%.

`CC(C)(O)c1cn(C2CCN(C(=O)CCc3ccncc3)CC2)nn1`: the cytotoxicity at 10 µM was -5.32%.

Consider `CN1CC[C@H]2CN(C(=O)c3ccc4sc5c(c4c3)CCNC5=O)C[C@H]21`, for which the cytotoxicity at 10 µM is -0.193%.

Turning to `CNCc1n[nH]c(=O)n1CC1CCCCC1`, the cytotoxicity at 10 µM was -46.5%.

As to `O=C(O)c1cccc(CC2CCN(c3ncc(F)cn3)CC2)c1`, the cytotoxicity at 10 µM was -108%.

Take `COCCN1CC2(CCCN(Cc3cc(=O)c(OC)co3)C2)CCC1=O` (configuration not stated): the cytotoxicity at 10 µM is -40%.

Take `CN1C(=O)c2ccc(C(=O)N(Cc3cnn(C)c3)C3CC3)cc2C1=O`: the cytotoxicity at 10 µM was 5.68%.

On to `O=C(N[C@@H]1CCN(c2nc3ccccc3o2)C[C@H]1O)c1cnccn1`, for which the cytotoxicity at 10 µM stood at 3.52%.

On to `CCc1cccc(OC2CN(C(=O)[C@@H](N)CCSC)C2)c1`, for which the cytotoxicity at 10 µM turned out to be 0.684%.

Regarding `CCC(CC)Cn1ncc(N2CCOCC2)cc1=O`, the cytotoxicity at 10 µM is -3.46%.

On to `Cc1ncsc1CCC(=O)NCc1csc(N(C)C)n1`, for which the cytotoxicity at 10 µM was 1.31%.

`Nc1cc(N2CCCC(COc3ccc(F)cc3)C2)ncn1` (configuration not stated): the cytotoxicity at 10 µM was -0.106%.

For the compound `CCC(C(=O)N(C)CCC1=CCN(C)CC1)c1ccccc1` (configuration not stated), the cytotoxicity at 10 µM is -10.9%.

Take `COc1ccc(CC(=O)N2CC[C@H](CO)[C@H](O)C2)c(OC)c1`: the cytotoxicity at 10 µM is -0.392%.

Consider `N#Cc1cccnc1N1CCCC(CO)(CCOc2ccccc2)C1` (configuration not stated), for which the cytotoxicity at 10 µM came out at 3.04%.

`Cc1noc(CN2CC(=O)N(C)c3ccccc3C2=O)n1`: the cytotoxicity at 10 µM is -5.03%.

As to `COc1ccc(CN2CCCC(Nc3cccc(F)c3)C2)cc1O` (configuration not stated), the cytotoxicity at 10 µM was found to be 5.76%.

Take `CCn1cnnc1C1CCN(C(=O)c2cc(OC)ccc2OC)CC1`: the cytotoxicity at 10 µM was -4.2%.

As to `CC(C)c1cc(NC(=O)CN2CCCC2Cn2cncn2)on1` (configuration not stated), the cytotoxicity at 10 µM was -4.05%.

For `CN(Cc1cccc(F)c1)Cc1nc2c(cnn2C)c(=O)[nH]1`, the cytotoxicity at 10 µM was -2.8%.

With `CCOc1ccnc(N2CCN(C(=O)c3ccoc3)CC2)n1`, the cytotoxicity at 10 µM is -6.1%.

Take `O=C(N1CCCC(n2cncn2)C1)C1(c2cccc(F)c2)CC1` (configuration not stated): the cytotoxicity at 10 µM is -2.91%.

For `c1cc2c(cc1CN(Cc1nc(C3CC3)no1)C1CCCC1)OCO2`, the cytotoxicity at 10 µM is -10.6%.

With `c1ccc(Cc2nnc(CN3CCCC3Cn3cccn3)o2)cc1` (configuration not stated), the cytotoxicity at 10 µM is -11.7%.

Consider `COc1c(CNCc2ccccc2Cn2ccnc2)c(C)nn1C`, for which the cytotoxicity at 10 µM is -9.2%.

With `O=C(NCC1CC1)Nc1ccc(OCC(F)(F)F)nc1`, the cytotoxicity at 10 µM was -2.4%.

Turning to `Cc1cc(C(=O)NCC(c2ccsc2)N(C)C)no1` (configuration not stated), the cytotoxicity at 10 µM is -18.3%.

On to `CN(C)c1cc(CNC(=O)c2cccc(F)c2)ccn1`, for which the cytotoxicity at 10 µM was -13.5%.

Turning to `NC(=O)NC(=O)CN1CCN(c2nccs2)CC1`, the cytotoxicity at 10 µM is -17.9%.

`c1ccc(CN2CCCC(Cn3cncn3)C2)nc1` (configuration not stated): the cytotoxicity at 10 µM is -9.93%.

In the case of `Cc1ncsc1C(=O)NCCNc1ncccc1C#N`, the cytotoxicity at 10 µM is -21.5%.

For `Cc1cccc2[nH]cc(CC(=O)N3CCC(Nc4cccnn4)CC3)c12`, the cytotoxicity at 10 µM is -8.45%.

In the case of `CCc1ccc(CNC(=O)N2CCN(Cc3cc(C)no3)CC2)s1`, the cytotoxicity at 10 µM stood at 1.45%.

Regarding `CCc1ncc(CN(C)C(=O)Nc2cccnc2N2CCCC2)s1`, the cytotoxicity at 10 µM was -8.43%.

Regarding `Cn1ncc2c(=O)[nH]c(CN3CCCC3Cc3ccccc3)nc21` (configuration not stated), the cytotoxicity at 10 µM was -6.56%.

As to `CC(C)c1ncncc1C(=O)N1CCCN(Cc2cccs2)CC1`, the cytotoxicity at 10 µM is -7.42%.

For `O=C(NCc1cc[nH]n1)NCC(c1ccc(F)cc1)N1CCOCC1` (configuration not stated), the cytotoxicity at 10 µM is -7.77%.

For `Cc1nc(-c2ccc(CO)cc2)cc(C2CCNCC2)n1`, the cytotoxicity at 10 µM came out at 12.3%.

Take `Cn1ccc(C(=O)N2C[C@@H]3CCN(c4cnccn4)C[C@@H]3C2)n1`: the cytotoxicity at 10 µM was -106%.

In the case of `CN(C)C(=O)CO[C@H]1CO[C@@]2(CCN(Cc3ccsc3)C2)C1`, the cytotoxicity at 10 µM was -111%.

For `CN(C)C(C)(C)CNCc1cn(C)nc1-c1cccnc1`, the cytotoxicity at 10 µM is 11.8%.

In the case of `N#Cc1ccc(C(=O)N2CC[C@H]3[C@@H]2CCC(=O)N3c2cccnc2)cc1`, the cytotoxicity at 10 µM stood at 1.77%.

Turning to `Cc1ccc2c(c1)CN(C(=O)c1ccccc1F)C(CN(C)C)CO2` (configuration not stated), the cytotoxicity at 10 µM was found to be 4.66%.

For `O=C(NC[C@]12COC[C@H]1CN(Cc1nccs1)C2)c1ccccc1`, the cytotoxicity at 10 µM is -11.8%.

As for `COCCN1C(=O)CC(c2cccnc2)C12CCN(C(=O)C1CC1)CC2` (configuration not stated), the cytotoxicity at 10 µM was -104%.

With `CC(C)c1nn(C)cc1CNCc1ccnc(N(C)C)c1`, the cytotoxicity at 10 µM was -0.431%.

Turning to `CC(C)N1CCc2c(CNC(=O)c3nccn3C)cncc2C1`, the cytotoxicity at 10 µM was -106%.

`CC(C)NC(=O)[C@H]1C[C@H]2CN(C(=O)NC(C)C)C[C@@H]1O2`: the cytotoxicity at 10 µM is -105%.

Source of the values: ChEMBL document CHEMBL4513216, “Probing the Open Global Health Chemical Diversity Library for Multistage-Active Starting Points for Next-Generation Antimalarials” (ACS Infect Dis, 2020).
